Consider 4 molecules from ChEMBL document CHEMBL1125226, “Antineoplastic activity of didemnin congeners: nordidemnin and modified chain analogues” (1991).

For assay [1], the system named is L1210. The assay is described as follows: In vitro cytostatic activity determined on L1210 leukemia cells at 24 hours. The assay is classed as functional. The conditions noted are these: Mus musculus, L1210, 24 h; read-out: ID50 (the source's name). The method, boiled down: (§1)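 Log-phase L1210 cells were seeded at 0.8 × 10⁵ cells/mL in RPMI 1640 with 20% heat-inactivated horse serum, 2 mmol/L L-glutamine, streptomycin and penicillin. Drugs in ethanol (0.5% final) were tested at several concentrations.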

In assay [2] the test system is L1210. In words: In vitro cytostatic activity determined on L1210 leukemia cells at 48 hours. The assay is classed as functional. To be noted: Mus musculus, L1210, 48 h; read-out: ID50 (the source's name). The method, boiled down: as §1
The test system of assay [3] is P388. In words: Antitumor activity against P388 Leukemia from CDF1 female mice as Median survival time of treated mice at a dose of 0.12 mg/kg/day. The assay is classed as functional, Mus musculus. The method, boiled down:
(§2)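 CDF1 female mice (BALB/c ♀ × DBA/2 ♂) given 10⁶ P388 cells ip on day 0. Drug in 2% methanol given ip on days 1, 5 and 9, 10 mice per group and more controls. Toxicity is survivors on day 5, with weight change between days 1 and 5. Mortality followed 30 days. T/C% is treated over control median survival (NCI method), significant at ≥125%.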

Assay [4] relates to P388. The assay is described as follows: Antitumor activity against P388 Leukemia from CDF1 female mice as Median survival time of treated mice at a dose of 0.75 mg/kg/day. The assay is classed as functional, Mus musculus. The method, boiled down:
as §2

In assay [5] the test system is P388. The assay is described as follows: Antitumor activity against P388 Leukemia from CDF1 female mice as average weight change of animals between day 1 and day 5 after tumor implementation at a dose of 0.12 mg/kg/day. The assay is classed as functional, Mus musculus. The method, boiled down: (§3)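 P388 leukemia: CDF1 female mice were inoculated ip with 10⁶ cells on day 0. Treatment in 2% methanol was given ip on days 1, 5 and 9, with 10 mice per group and a larger control group. Body weight was recorded on days 1 and 5 post-implant, and the average change was reported.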

The subject of assay [6] is P388. In words: Antitumor activity against P388 Leukemia from CDF1 female mice as average weight change of animals between day 1 and day 5 after tumor implementation at a dose of 0.75 mg/kg/day. The assay is classed as functional, Mus musculus. The essentials:
as §3

Assay [7] concerns P388. In words: Antitumor activity against P388 Leukemia from CDF1 female mice (T/C) as median survival time of treated mice (T) over that of control mice (C) at a dose of 0.75 mg/kg/day. The class given is functional, Mus musculus. The essentials:
as §2

In assay [8] the test system is P388. In words: Antitumor activity against P388 Leukemia from CDF1 female mice (T/C) as median survival time of treated mice (T) over that of control mice (C) at a dose of 0.12 mg/kg/day. The class given is functional, Mus musculus. The method, boiled down: as §2
For assay [9], the system named is P388. In words: Antitumor activity against P388 Leukemia from CDF1 female mice as the number of survivors on day 5 at a dose of 0.75 mg/kg/day. The assay is classed as functional, Mus musculus. The method, boiled down:
as §2

In brackets after ≈: the same amount, converted by molar mass.

As usually defined, the T/C is the result in the treated group divided by that in the control group, in per cent. As for `COc1ccc(C[C@H]2C(=O)O[C@H](C)[C@H](NC(=O)[C@@H](CC(C)C)N(C)C(=O)C3CCCN3C(=O)[C@H](O)c3ccccc3)C(=O)NC(C(C)C)[C@H](O)CC(=O)O[C@@H](C(C)C)C(=O)[C@H](C)C(=O)N[C@@H](CC(C)C)C(=O)N3CCC[C@H]3C(=O)N2C)cc1` (some centres not stated), the IC50 worked out at 2 ng/mL (≈ 1.72 nM) in the assay on L1210 [1] and 1.3 ng/mL (≈ 1.12 nM) in the assay on L1210 [2]. Moreover, the “median survival time, days” value in the assay with P388 [3] is on record as 16; with P388 [4], 19. Also, the Body weight change in the assay on P388 [5] is listed as 0.2 g; with P388 [6] it was -1.5 g. The results for the T/C in the assay on P388 [7] and in the assay on P388 [8] were 159% and 134%, respectively. The molecule also came in with a Toxicity in the assay on P388 [9] of 1.

In the case of `COc1ccc(C[C@H]2C(=O)O[C@H](C)C(NC(=O)[C@H](CC(C)C)N(C)C(=O)C3CCCN3C(=O)[C@@H](C)O)C(=O)NC(C(C)C)[C@H](O)CC(=O)O[C@@H](C(C)C)C(=O)[C@H](C)C(=O)N[C@@H](CC(C)C)C(=O)N3CCC[C@H]3C(=O)N2C)cc1` (some centres not stated), the results for the IC50 in the assay on L1210 [1] and in the assay on L1210 [2] were 1260 ng/mL (≈ 1150 nM) and 589 ng/mL (≈ 536 nM), respectively.

In the case of `CCCCCCCCCCCCCCCC(=O)N1CCCC1C(=O)N(C)[C@H](CC(C)C)C(=O)N[C@@H]1C(=O)NC(C(C)C)[C@H](O)CC(=O)O[C@@H](C(C)C)C(=O)[C@H](C)C(=O)N[C@@H](CC(C)C)C(=O)N2CCC[C@H]2C(=O)N(C)[C@@H](Cc2ccc(OC)cc2)C(=O)O[C@@H]1C` (some centres not stated), the IC50 in the assay with L1210 [1] and in the assay on L1210 [2] was greater than 1000 ng/mL in each case.

For `COc1ccc(C[C@H]2C(=O)O[C@H](C)[C@H](NC(=O)[C@@H](CC(C)C)N(C)C(=O)C3CCCN3C(=O)CCc3ccc(O)cc3)C(=O)NC(C(C)C)[C@H](O)CC(=O)O[C@@H](C(C)C)C(=O)[C@H](C)C(=O)N[C@@H](CC(C)C)C(=O)N3CCC[C@H]3C(=O)N2C)cc1` (some centres not stated), the IC50 is 4.8 ng/mL (≈ 4.09 nM) in the assay on L1210 [1] and 1.5 ng/mL (≈ 1.28 nM) in the assay with L1210 [2]. Moreover, the “median survival time, days” value with P388 [3] is reported as 14.7; in the assay on P388 [4], 18.7. In addition, the Body weight change with P388 [5] is 0.2 g; with P388 [6] it was -1.1 g. The T/C in the assay with P388 [7] came to 157%; in the assay on P388 [8] it was 123%. The same molecule showed a Toxicity in the assay with P388 [9] of 1.
